According to ChEMBL document CHEMBL3421547, “Novel myricetin derivatives: Design, synthesis and anticancer activity” (Eur J Med Chem, 2015):
Activity calls are given as the source filed them. No cut-off for these calls is given here.

How the values were obtained:
[1] = molecular target: Telomerase reverse transcriptase (Homo sapiens, UniProt O14746); assay: Inhibition of telomerase in human MDA-MB-231 cells after 24 hrs by TRAP-PCR-ELISA; type: cell-based
Outline: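 MDA-MB-231 cells grown in DMEM with 10% FBS plus penicillin/streptomycin, 5 × 10^4 seeded in T25 flasks and allowed to adhere. Treated 24 h at 60, 20, 6.67, 2.22, 0.74, 0.25 and 0.082, with staurosporine included. Lysed in RIPA 30 min on ice, supernatant taken after 12,000 g spin at 4 °C. Telomerase read by TRAP-PCR-ELISA kit at 490 nm; mean ± SD.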

MDA-MB-231 [2] = assay: Cytotoxicity against human MDA-MB-231 cells after 48 hrs by MTT assay; details: MDA-MB-231, 48 h
MGC-803 = assay: Cytotoxicity against human MGC803 cells after 48 hrs by MTT assay; details: MGC-803, 48 h
MDA-MB-231 [3] = assay: Cell cycle arrest in human MDA-MB-231 cells assessed as accumulation at S phase at 1 uM after 48 hrs by flow cytometry (reference value: 34.6 +/- 0.31%); type: functional
MDA-MB-231 [4] = assay: Cell cycle arrest in human MDA-MB-231 cells assessed as accumulation at G0/G1 phase at 1 uM after 48 hrs by flow cytometry (reference value: 40.5 +/- 0.38%); type: functional
MDA-MB-231 [5] = assay: Down regulation of p65 protein expression in human MDA-MB-231 cells at 1 uM after 48 hrs by Western blotting analysis; type: functional, cell-based
MDA-MB-231 [6] = assay: Antiproliferative activity against human MDA-MB-231 cells assessed as cell distortion at 1 to 10 uM after 24 to 72 hrs by inverted microscopic analysis; type: functional, cell-based
Outline: (§1)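 MDA-MB-231 seeded at 3 × 10^4 cells/mL in DMEM with 10% FBS and grown 24 h at 37 °C, 5% CO2. Compounds in DMSO added (final DMSO ≤0.1%) at 1 and 10 concentrations for 24, 48 and 72 h. Morphology observed by inverted microscope and photographed in randomly chosen fields.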

SGC-7901 = assay: Cytotoxicity against human SGC7901 cells after 48 hrs by MTT assay; details: SGC-7901, 48 h
MDA-MB-231 [7] = assay: Down regulation of TERT protein expression in human MDA-MB-231 cells at 1 uM after 48 hrs by Western blotting analysis; type: functional, cell-based
Outline: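 MDA-MB-231 cells treated 48 h, with AZT (3.0 mmol/L) as reference. Cells lysed in RIPA and protein measured by BCA; 30 or 50 total protein run on SDS-PAGE and blotted to PVDF. Primary antibodies applied 1 h in TBS/Tween-20 with 3% Marvel (anti-TERT 1:500, β-actin loading control). HRP secondaries, ECL detection.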

MDA-MB-231 [8] = assay: Cell cycle arrest in human MDA-MB-231 cells assessed as accumulation at G2 phase at 1 uM after 48 hrs by flow cytometry (reference value: 34.6 +/- 0.31%); type: functional
Bcap37 = assay: Cytotoxicity against human Bcap37 cells after 48 hrs by MTT assay; details: Bcap37, 48 h
MDA-MB-231 [9] = assay: Antiproliferative activity against human MDA-MB-231 cells assessed as breaking and crack at 1 to 10 uM after 24 to 72 hrs by inverted microscopic analysis; type: functional, cell-based; outline: as §1

Sequence of Telomerase reverse transcriptase (O14746 whole entry): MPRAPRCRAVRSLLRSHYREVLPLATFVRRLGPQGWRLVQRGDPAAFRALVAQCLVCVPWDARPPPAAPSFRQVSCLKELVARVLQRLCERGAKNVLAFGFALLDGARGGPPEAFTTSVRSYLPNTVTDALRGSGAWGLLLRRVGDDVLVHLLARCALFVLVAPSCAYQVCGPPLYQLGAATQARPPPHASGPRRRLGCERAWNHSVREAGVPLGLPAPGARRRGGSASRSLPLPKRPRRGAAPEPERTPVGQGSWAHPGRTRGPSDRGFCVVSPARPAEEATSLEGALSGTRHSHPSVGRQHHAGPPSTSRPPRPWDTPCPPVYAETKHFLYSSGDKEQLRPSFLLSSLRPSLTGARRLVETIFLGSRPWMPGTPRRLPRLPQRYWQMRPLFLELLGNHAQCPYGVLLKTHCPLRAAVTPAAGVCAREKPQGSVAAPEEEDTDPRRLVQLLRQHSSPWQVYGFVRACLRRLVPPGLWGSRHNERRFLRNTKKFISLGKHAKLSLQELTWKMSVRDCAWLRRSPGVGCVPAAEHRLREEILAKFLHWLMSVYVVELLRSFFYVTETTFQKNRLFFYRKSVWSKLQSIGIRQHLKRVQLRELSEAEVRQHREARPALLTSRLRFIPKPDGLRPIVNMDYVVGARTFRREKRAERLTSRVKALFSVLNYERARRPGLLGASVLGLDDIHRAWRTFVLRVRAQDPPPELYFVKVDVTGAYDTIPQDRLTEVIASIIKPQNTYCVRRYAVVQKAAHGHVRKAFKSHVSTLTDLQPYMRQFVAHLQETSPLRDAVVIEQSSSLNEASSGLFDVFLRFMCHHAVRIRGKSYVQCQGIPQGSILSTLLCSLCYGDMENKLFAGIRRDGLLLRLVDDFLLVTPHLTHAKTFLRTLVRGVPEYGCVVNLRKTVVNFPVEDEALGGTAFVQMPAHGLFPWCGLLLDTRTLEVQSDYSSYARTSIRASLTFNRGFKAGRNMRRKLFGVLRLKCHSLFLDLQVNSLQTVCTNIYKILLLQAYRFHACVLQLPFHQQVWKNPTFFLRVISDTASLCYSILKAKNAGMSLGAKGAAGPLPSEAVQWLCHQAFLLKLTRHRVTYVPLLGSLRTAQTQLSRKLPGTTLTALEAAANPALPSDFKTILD

Compound	IC50 [1] [µM]	IC50 (MDA-MB-231 [2]) [µM]	IC50 (MGC-803) [µM]	IC50 (SGC-7901) [µM]	IC50 (Bcap37) [µM]	also measured
CCN(CC)CCCCOc1c(-c2cc(OC)c(OC)c(OC)c2)oc2cc(OC)cc(OC)c2c1=O	40.3	13				
COc1cc(OC)c2c(=O)c(OCC(=O)N/N=C/c3ccco3)c(-c3cc(OC)c(OC)c(OC)c3)oc2c1	0.91	1.86	6.05	5.72	3.11	Activity (MDA-MB-231 [3]): 28.4%; Activity (MDA-MB-231 [4]): 44.3%; Activity (MDA-MB-231 [5]): Active; Activity (MDA-MB-231 [6]): Active; Activity (MDA-MB-231 [7]): Active; Activity (MDA-MB-231 [8]): 27.4%
COc1cc(OC)c2c(=O)c(OCC(=O)N/N=C/c3ccccn3)c(-c3cc(OC)c(OC)c(OC)c3)oc2c1		9.89	15.3	16.2	18.8	
COc1cc(OC)c2c(=O)c(OCC(=O)N/N=C/c3ccc(C)cc3)c(-c3cc(OC)c(OC)c(OC)c3)oc2c1		4.57	3.51	10.1	5.17	
COc1cc(OC)c2c(=O)c(OCCCCN3CCCCC3)c(-c3cc(OC)c(OC)c(OC)c3)oc2c1	2	3.03	26.8	6.08	2.62	
COc1cc(OC)c2c(=O)c(OCC(=O)N/N=C/c3ccccc3F)c(-c3cc(OC)c(OC)c(OC)c3)oc2c1	1.82	3.4	2.78	7.72	4.09	
CCN(CC)CCCOc1c(-c2cc(OC)c(OC)c(OC)c2)oc2cc(OC)cc(OC)c2c1=O	35.7		40.2	56.9	43	
COc1cc(OC)c2c(=O)c(OCCCCN3CCOCC3)c(-c3cc(OC)c(OC)c(OC)c3)oc2c1		4.17	20.6	12.5	5.24	
CC[n+]1c(-c2ccccc2)c2cc(N)ccc2c2ccc(N)cc21 [HOMIDIUM BROMIDE]	2.33					
COc1cc(OC)c2c(=O)c(OCCCN3CCCC3)c(-c3cc(OC)c(OC)c(OC)c3)oc2c1	28.9		32.1			
COc1cc(OC)c2c(=O)c(OCC(=O)N/N=C/c3sccc3C)c(-c3cc(OC)c(OC)c(OC)c3)oc2c1		4.47	7.74	10.2	8.35	
COc1cc(OC)c2c(=O)c(OCCCCN3CCCC3)c(-c3cc(OC)c(OC)c(OC)c3)oc2c1		10.4	18.6	26.8	18	
COc1cc(OC)c2c(=O)c(OCCCCN3CCN(C)CC3)c(-c3cc(OC)c(OC)c(OC)c3)oc2c1		3.87	12.2	6.95	4.17	
COc1cccc2c1C(=O)c1c(O)c3c(c(O)c1C2=O)C[C@@](O)(C(=O)CO)C[C@@H]3O[C@H]1C[C@H](N)[C@H](O)[C@H](C)O1 [DOXORUBICIN]		2.01	3.22	3.5	2.87	Activity (MDA-MB-231 [9]): Active
COc1cc(OC)c2c(=O)c(OCCCN3CCN(C)CC3)c(-c3cc(OC)c(OC)c(OC)c3)oc2c1	19.7	30.1			38	
COc1cc(OC)c2c(=O)c(OCCCN3CCCCC3)c(-c3cc(OC)c(OC)c(OC)c3)oc2c1	3.07	2.16	10	16.5	2.96	
COc1cc(OC)c2c(=O)c(OCC(=O)N/N=C/c3ccc[nH]3)c(-c3cc(OC)c(OC)c(OC)c3)oc2c1		3.75	5.61	8.73	7	
C/C(=C\C(=O)Nc1ccccc1C(=O)O)c1ccc2ccccc2c1	0.17					
COc1cc(OC)c2c(=O)c(OCCCN3CCOCC3)c(-c3cc(OC)c(OC)c(OC)c3)oc2c1		2.9	21	11.2	4.68	
